Drawing on ChEMBL document CHEMBL4011624, “The 1,2,4-Triazolo[4,3-a]pyrazin-3-one as a Versatile Scaffold for the Design of Potent Adenosine Human Receptor Antagonists. Structural Investigations to Target the A2A Receptor Subtype” (J Med Chem, 2017), this text covers Ki, IC50 and Activity for 1 compound.

Structures are written as SMILES. The source made the active and inactive calls. The rule behind the calls is not given here. Some results are limits rather than exact numbers.

The target of data set [1] is T1, Adenosine receptor A3 (Homo sapiens, UniProt P0DMS8).
T1 sequence (P0DMS8 whole entry): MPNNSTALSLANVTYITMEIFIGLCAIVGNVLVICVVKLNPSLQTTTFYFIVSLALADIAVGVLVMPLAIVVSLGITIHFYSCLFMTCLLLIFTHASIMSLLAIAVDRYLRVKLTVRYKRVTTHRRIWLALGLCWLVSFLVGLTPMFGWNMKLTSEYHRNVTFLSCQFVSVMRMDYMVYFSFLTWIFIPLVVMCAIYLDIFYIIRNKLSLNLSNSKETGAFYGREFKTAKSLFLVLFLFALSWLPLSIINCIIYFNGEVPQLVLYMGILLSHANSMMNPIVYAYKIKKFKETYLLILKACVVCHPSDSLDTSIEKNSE
The experiment in a line: Displacement of [3H]HEMADO from human adenosine receptor A3 expressed in CHO cell membranes after 3 hrs by microbeta scintillation counting method.

Data set [2] concerns the target T2, Adenosine receptor A2a (Homo sapiens, UniProt P29274). The experiment in a line: Displacement of [3H]NECA from human adenosine receptor A2A expressed in CHO cell membranes after 3 hrs by microbeta scintillation counting method.
In data set [3] the target is T3, Adenosine receptor A2b (Homo sapiens, UniProt P29275).
T3 sequence (P29275 whole entry): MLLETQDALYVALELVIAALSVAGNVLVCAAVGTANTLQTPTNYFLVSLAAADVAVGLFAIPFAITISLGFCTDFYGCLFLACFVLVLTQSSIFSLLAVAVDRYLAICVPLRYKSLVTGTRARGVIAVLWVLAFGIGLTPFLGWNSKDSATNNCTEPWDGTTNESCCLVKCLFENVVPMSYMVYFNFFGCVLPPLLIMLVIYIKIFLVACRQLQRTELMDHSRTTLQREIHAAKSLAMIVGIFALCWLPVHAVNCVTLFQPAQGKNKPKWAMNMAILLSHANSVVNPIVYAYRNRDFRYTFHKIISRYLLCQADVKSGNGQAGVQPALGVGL
The experiment in a line: Antagonist activity at human adenosine receptor A2B expressed in CHO cell membranes assessed as inhibition of NECA-induced increase of cAMP accumulation preincubated for 10 mins followed by NECA addition measured after 10 mins by GloSensor cAMP assay. Type of data set: functional, cell-based. In a few lines:
(§1)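 Receptors stably transfected in CHO cells. Antagonism read as inhibition of the NECA-stimulated rise in cAMP levels. IC50 values were derived from dose-response curves.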
(Cyclic AMP is a second messenger, typically raised through Gs and lowered through Gi signalling.)

The target of data set [4] is T2, Adenosine receptor A2a. The experiment in a line: Antagonist activity at human adenosine receptor A2A expressed in CHO cell membranes assessed as inhibition of NECA-induced increase of cAMP accumulation preincubated for 10 mins followed by NECA addition measured after 10 mins by GloSensor cAMP assay. The format is functional, cell-based. In a few lines: as §1
Data set [5] addresses T4, Adenosine receptor A1 (Homo sapiens, UniProt P30542).
T4 sequence (P30542 whole entry): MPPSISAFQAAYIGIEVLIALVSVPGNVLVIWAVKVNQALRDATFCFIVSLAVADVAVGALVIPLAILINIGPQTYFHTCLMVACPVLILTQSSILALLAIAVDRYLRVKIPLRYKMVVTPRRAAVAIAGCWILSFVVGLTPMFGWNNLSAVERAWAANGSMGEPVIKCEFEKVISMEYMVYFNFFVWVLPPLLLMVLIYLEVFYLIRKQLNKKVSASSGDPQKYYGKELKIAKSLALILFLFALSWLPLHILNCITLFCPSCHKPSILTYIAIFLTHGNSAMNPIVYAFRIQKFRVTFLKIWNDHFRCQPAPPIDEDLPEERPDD
The experiment in a line: Displacement of [3H]CCPA from human adenosine receptor A1 expressed in CHO cell membranes after 3 hrs by microbeta scintillation counting method. Background: In a radioligand displacement assay an active substance lowers the binding of a labelled ligand.

Data set [6] has as its system SH-SY5Y. The experiment in a line: Cytotoxicity against human SH-SY5Y cells assessed as increase in cell viability at 0.5 to 30 nM after 24 hrs by Celltiter-Glo luminescent assay. The format is cell-based. As to conditions: 0.03 µM. (ATP-based viability assays read luminescence as a measure of living cells.)
The subject of data set [7] is SH-SY5Y. The experiment in a line: Neuroprotective activity against MPP+-induced toxicity in human SH-SY5Y cells assessed as increase in cell viability at 15 nM pretreated for 1 hr followed by MPP+ addition measured after 24 hrs in the presence of human adenosine receptor A2A agonist CGS21680 by Celltiter-Glo luminescent assay. Type of data set: functional, cell-based. An outline of the steps:
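SH-SY5Y cells were given MPP+ (1.5 mM, 24 h) plus test agent at 15 nM, together with the A2A agonist CGS21680 at 10 to 100 nM, and cell viability was then measured.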

Data set [8] deals with SH-SY5Y. Briefly: Neuroprotective activity against MPP+-induced toxicity in human SH-SY5Y cells assessed as increase in cell viability at 15 nM pretreated for 1 hr followed by MPP+ addition measured after 24 hrs by Celltiter-Glo luminescent assay. The format is functional, cell-based. In a few lines:
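SH-SY5Y human neuroblastoma cells were exposed to MPP+ at 1.5 mM for 24 h, with test agent present, and cell viability was then measured. The MPP+ level was chosen from a pilot range of 50 μM to 3 mM over 24 h.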

T2 sequence (P29274 whole entry): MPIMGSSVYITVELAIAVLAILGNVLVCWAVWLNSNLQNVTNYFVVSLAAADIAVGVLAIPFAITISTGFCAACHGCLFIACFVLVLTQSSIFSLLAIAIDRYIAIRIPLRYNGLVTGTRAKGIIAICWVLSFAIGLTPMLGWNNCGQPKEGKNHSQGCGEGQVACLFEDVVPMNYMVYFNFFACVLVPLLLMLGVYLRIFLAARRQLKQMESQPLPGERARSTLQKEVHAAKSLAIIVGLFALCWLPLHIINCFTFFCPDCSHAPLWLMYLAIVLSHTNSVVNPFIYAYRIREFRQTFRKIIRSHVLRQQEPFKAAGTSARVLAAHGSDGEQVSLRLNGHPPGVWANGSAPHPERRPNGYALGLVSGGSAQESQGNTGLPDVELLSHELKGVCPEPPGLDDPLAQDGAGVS

For orientation: Ki means the dissociation constant of the complex between target and ligand, obtained from inhibition or displacement. A lower Ki goes with a stronger hold on the target. As a reminder, the IC50 is the concentration that gives 50% inhibition. Turning to `COc1ccc(-c2cn3c(=O)n(-c4ccccc4)nc3c(N)n2)cc1`, the Ki is over 30000 nM in data set [1], 7.2 nM in data set [2] and over 30000 nM in data set [5]. Also, the 50% inhibitory concentration (IC50) in data set [3] is over 30000 nM; in data set [4], 180 nM. Also, the Activity entry in data set [6] is on record as “Non-Toxic”. In addition, the outcome in data set [7] was inactive. The outcome in data set [8] was Active.
